Experimental data taken from ChEMBL document CHEMBL1157787, “Design, synthesis and evaluation of progesterone-adenine hybrids as bivalent inhibitors of P-glycoprotein-mediated multidrug efflux” (Bioorg Med Chem Lett, 2010).

Legend:
[1] = target: T1, ATP-dependent translocase ABCB1 (Homo sapiens, UniProt P08183); experiment: Inhibition of P-glycoprotein-mediated daunorubicin efflux in K562/R7 human leukemic cells overexpressing P-glycoprotein assessed as intracellular accumulation of daunorubicin at 10 uM after 1 hr by flow cytometry relative to progesterone; type: cell-based; design: scale not given: the % may be the effect or the level left
Summary of the method: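 Pgp-overexpressing resistant K562/R7 human leukemic cells; intracellular daunorubicin (1 μM) accumulation measured with compound at 10 μM. Accumulation with progesterone (10 μM) was set as 100%, and compound values were expressed as percent of that, with standard deviation.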

K562 = experiment: Cytotoxicity against human K562 cells expressing very low P-glycoprotein at 10 uM after 24 hrs relative to control
[2] = target: T1, ATP-dependent translocase ABCB1; experiment: Inhibition of P-glycoprotein-mediated daunorubicin efflux in K562/R7 human leukemic cells overexpressing P-glycoprotein assessed as intracellular accumulation of daunorubicin at 10 uM after 1 hr by flow cytometry; type: cell-based; design: scale not given: the % may be the effect or the level left
Summary of the method: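 K562/R7 human leukemic cells overexpressing Pgp; intracellular daunorubicin (1 μM) accumulation measured with test compounds at 10 μM. Progesterone (10 μM) served as positive control; accumulation with progesterone set as 100%, values expressed as percent of progesterone accumulation; standard deviation reported.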

T1 sequence (P08183 whole entry): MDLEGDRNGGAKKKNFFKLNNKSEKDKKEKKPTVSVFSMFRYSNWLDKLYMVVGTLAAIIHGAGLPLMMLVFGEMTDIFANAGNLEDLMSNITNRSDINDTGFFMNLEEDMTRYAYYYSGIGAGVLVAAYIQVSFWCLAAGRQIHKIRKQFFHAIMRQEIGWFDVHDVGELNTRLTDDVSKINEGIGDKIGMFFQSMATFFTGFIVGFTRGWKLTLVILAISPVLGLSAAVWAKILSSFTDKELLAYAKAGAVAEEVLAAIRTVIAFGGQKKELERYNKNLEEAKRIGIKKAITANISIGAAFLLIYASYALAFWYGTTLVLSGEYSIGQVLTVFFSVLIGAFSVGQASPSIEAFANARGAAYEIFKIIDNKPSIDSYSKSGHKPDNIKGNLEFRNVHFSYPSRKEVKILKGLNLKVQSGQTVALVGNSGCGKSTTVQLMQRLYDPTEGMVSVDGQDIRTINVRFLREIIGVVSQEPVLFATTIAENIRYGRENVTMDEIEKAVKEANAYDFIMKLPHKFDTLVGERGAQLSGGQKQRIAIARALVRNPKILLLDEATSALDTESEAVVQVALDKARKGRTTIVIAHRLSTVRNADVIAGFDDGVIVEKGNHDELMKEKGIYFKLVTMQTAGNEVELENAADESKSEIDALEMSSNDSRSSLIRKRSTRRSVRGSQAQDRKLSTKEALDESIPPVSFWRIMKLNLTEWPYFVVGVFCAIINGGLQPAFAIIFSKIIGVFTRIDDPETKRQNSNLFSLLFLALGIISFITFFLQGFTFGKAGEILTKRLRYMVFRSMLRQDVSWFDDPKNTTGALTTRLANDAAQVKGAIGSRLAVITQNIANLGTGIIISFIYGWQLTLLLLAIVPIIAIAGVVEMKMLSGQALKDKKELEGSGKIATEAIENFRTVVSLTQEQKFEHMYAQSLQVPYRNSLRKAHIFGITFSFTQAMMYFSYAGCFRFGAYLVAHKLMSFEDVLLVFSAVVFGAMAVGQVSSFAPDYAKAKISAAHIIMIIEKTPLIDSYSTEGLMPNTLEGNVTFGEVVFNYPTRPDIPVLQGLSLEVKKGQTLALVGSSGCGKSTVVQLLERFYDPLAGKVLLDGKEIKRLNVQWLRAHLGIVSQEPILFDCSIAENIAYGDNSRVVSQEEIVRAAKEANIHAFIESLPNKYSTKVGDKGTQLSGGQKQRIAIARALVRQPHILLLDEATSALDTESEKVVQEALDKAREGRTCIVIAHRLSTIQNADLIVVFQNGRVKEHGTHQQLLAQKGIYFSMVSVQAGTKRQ

For `C[C@]12CC[C@H]3[C@@H](CCC4=CC(=O)CC[C@@]43C)[C@@H]1CC[C@@H]2C(=O)NC/C=C/Cn1cnc2c(N)ncnc21`, the Activity [1] was 72.2% and the Activity (K562) was 80%.

`C[C@]12CC[C@H]3[C@@H](CCC4=CC(=O)CC[C@@]43C)[C@@H]1CC[C@@H]2C(=O)NC/C=C\Cn1cnc2c(N)ncnc21` gave an Activity [1] of 86.2% and an Activity (K562) of 80%.

With `C[C@]12CC[C@H]3[C@@H](CCC4=CC(=O)CC[C@@]43C)[C@@H]1CC[C@@H]2C(=O)NCCCCn1cnc2c(N)ncnc21` the Activity [1] was 78% and the Activity (K562) was 80%.

Molecule `C[C@]12CC[C@H]3[C@@H](CCC4=CC(=O)CC[C@@]43C)[C@@H]1CC[C@@H]2C(=O)NCCCCCCn1cnc2c(N)ncnc21` has an Activity [1] of 110.9% and an Activity (K562) of 80%.

For `C[C@]12CC[C@H]3[C@@H](CCC4=CC(=O)CC[C@@]43C)[C@@H]1CC[C@@H]2C(=O)NC[C@H]1CC[C@H](Cn2cnc3c(N)ncnc32)CC1`, the Activity [1] was 98.9% and the Activity (K562) was 80%.

Molecule `C[C@]12CC[C@H]3[C@@H](CCC4=CC(=O)CC[C@@]43C)[C@@H]1CC[C@@H]2C(=O)NCc1ccc(Cn2cnc3c(N)ncnc32)cc1` has an Activity [1] of 98.1% and an Activity (K562) of 80%.

Molecule `C[C@]12CC[C@H]3[C@@H](CCC4=CC(=O)CC[C@@]43C)[C@@H]1CC[C@@H]2C(=O)NCC#CCn1cnc2c(N)ncnc21` has an Activity [1] of 61.2% and an Activity (K562) of 80%.

With `CC(=O)[C@H]1CC[C@H]2[C@@H]3CCC4=CC(=O)CC[C@]4(C)[C@H]3CC[C@]12C` [PROGESTERONE] the Activity [2] was 25%.
